# Compound activity deposited in PubChem by several laboratories.
# A selection: hits, their analogues and other compounds. The true share with any hit is near 3.1%.
# TbHK1 inh = blocks Trypanosoma brucei hexokinase 1 activity; recombinant TbHK1, G6PDH-coupled NADH A340; inhibition, % at 10 µM; hit rate 0.11% among 220,000; AID 1430;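 active means inhibition of 50% or more in the single-dose primary screen; inactive means inhibition below 50%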
# HSP90 inh = HSP90 refolding inhibition in rabbit reticulocyte lysate | luciferase refolding luminescence, 3 h | inhibition, % at 5.6 µM | hit rate 0.91% among 290,000 | AID 1789;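 active means inhibition above the screen-wide mean plus 3 SD, computed separately per campaign, cut at about 16% in these data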;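 further: 0% = DMSO wells and 100% = 60 µM geldanamycin wells; inhibitors lower the luminescence because luciferase stays unfolded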
# Hsp70 activator = Hsp70 transcriptional activation, primary screen. HeLa Hsp70 promoter luciferase reporter, luminescence; scaled: vehicle 0, proteasome-inhibitor control 100%. activation, % at 10 µM. hit rate 0.04% among 200,000. AID 1203;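 active means activation above the mean across all tested compounds plus 3 SD, cutoff set per campaign, cut at about 5.5% in these data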;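 further: 100% = MG132 at 30 µM as the positive control and 0% = DMSO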
# HSF1 inhib = HSF1 inhibition | NIH3T3-HGL HSE-luciferase, MG132-induced, luminescence 8 h; active compounds read low | activity change, negative = inhibition, % at 7.5 µM (by protocol) | AID 2098 | hit rate 0.77% among 300,000;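 active means more than half of replicate wells show activity change below -50%, luminescence cut by over half; inconclusive means some wells, but at most half, below -50%; inactive means no replicate well below -50%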;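 further: luciferase reports HSF-1 transcriptional activity via heat shock element; 0% = median of DMSO wells and -100% = zero luminescence signal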
# HSF1 activator = increases HSF-1 driven luciferase reporter signal; NIH3T3-HGL HSF-1 luciferase reporter, MG132, 8 h; 100% = twice DMSO control signal; hit rate 1.7% among 300,000; activation, % at 9 µM;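 active means mean replicate activation of at least 50% with a set share of replicates each reaching 50%; inconclusive means only one of those two conditions met; inactive means mean below 50% and too few replicates reaching it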;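 further: 0% = median of the neutral control wells and 100% = twice that signal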
# HKDC1 inhibitor = HKDC1 (human) hexokinase inhibition; Q2TB90; hit rate 0.16% among 340,000; AID 493160; recombinant HKDC1, G6PDH/diaphorase resazurin coupled fluorescence; inhibition, % at 20 µM;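 active means inhibition above about 35% when tested at 20 µM, limit read from the data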;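 further: plate controls were DMSO wells with enzyme for no effect and DMSO wells lacking enzyme for full effect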
# Target sequence (Q2TB90 whole entry, looked up): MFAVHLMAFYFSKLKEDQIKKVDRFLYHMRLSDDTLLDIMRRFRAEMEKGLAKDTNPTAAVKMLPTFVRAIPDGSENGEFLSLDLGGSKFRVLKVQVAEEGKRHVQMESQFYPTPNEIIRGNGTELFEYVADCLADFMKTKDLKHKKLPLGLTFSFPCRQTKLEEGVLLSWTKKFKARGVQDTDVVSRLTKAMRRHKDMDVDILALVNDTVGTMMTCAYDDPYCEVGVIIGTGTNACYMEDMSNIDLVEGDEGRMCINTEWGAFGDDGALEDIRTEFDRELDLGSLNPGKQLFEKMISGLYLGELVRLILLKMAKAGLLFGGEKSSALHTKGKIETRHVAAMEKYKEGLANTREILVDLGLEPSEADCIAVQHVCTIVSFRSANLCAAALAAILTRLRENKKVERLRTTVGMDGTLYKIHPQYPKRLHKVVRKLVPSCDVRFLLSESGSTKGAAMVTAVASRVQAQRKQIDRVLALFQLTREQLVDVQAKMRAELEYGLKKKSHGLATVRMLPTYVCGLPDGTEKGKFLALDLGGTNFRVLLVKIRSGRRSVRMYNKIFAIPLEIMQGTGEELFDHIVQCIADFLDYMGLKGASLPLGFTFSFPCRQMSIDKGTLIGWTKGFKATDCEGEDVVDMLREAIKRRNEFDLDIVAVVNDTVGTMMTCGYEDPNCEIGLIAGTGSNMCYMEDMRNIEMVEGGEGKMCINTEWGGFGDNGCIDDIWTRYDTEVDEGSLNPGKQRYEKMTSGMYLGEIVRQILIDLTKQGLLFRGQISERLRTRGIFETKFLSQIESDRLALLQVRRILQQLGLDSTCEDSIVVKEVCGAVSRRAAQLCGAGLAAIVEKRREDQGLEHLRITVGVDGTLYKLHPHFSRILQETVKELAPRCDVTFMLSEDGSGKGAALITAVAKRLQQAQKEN
#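 test system = in-house recombinant HK5 (HKDC1) enzyme | amount = HKDC1 at 5 µg/mL | control set = DMSO-enzyme wells negative, buffer-substituted wells positive | compound = one dose of 20 µM, 1% DMSO | schedule = reaction time 90 min, room temperature, protected from light | technique = resorufin fluorescence at 613 nm | reagent = glucose with 1 mM ATP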
# Numbers without * were called inactive; ? = inconclusive; . = no result given.
SMILES,TbHK1 inh,HSP90 inh,Hsp70 activator,HSF1 inhib,HSF1 activator,HKDC1 inhibitor
CCC(=O)N1CCN(c2ccc(NC(=O)COc3ccc(C)cc3C)cc2)CC1,.,6,.,97,110*,-8
Cc1nc(-c2ccccn2)sc1C(=O)Nc1ccc(F)cc1F,-7,1,0,40,70*,-5
O=C(O)c1cccc(N/N=C/c2ccc(F)c(F)c2)c1,-9,7,0,-15,-10,-5
CCOc1ccc(CNCCCSc2ncccn2)cc1OC,.,-2,.,-68*,-74,-5
Cc1noc2ncnc(Sc3ccc(Br)cc3)c12,-3,4,0,129,153*,4
CC(C)NS(=O)(=O)c1ccc(OCC(=O)N2CCCC2)c(Cl)c1,10,-2,0,-53*,-62,0
Cc1cc(C(=O)CN2C(=O)NC3(CCCCC3)C2=O)c(C)n1Cc1ccc2c(c1)OCO2,4,-2,0,30,28,2
CC(C)NC(=O)[C@H]1N2C(=O)c3ccccc3C2SC1(C)C (some centres undefined),.,-3,.,-1,13,-5
COc1ccc(CN(CC(=O)NCc2ccccc2)C(=O)CCC(=O)Nc2ccccn2)cc1,.,-2,.,-3,-4,-4
NC(=O)c1ncn([C@@H]2O[C@H](CNC(=O)[C@H](N)CSCc3ccccc3)[C@@H](O)[C@H]2O)n1,.,.,.,.,.,-7
O=C(NN=C(c1ccccc1)c1ccccc1)C(CCl)C1CCCCC1 (centres undefined),.,.,.,.,.,0
CCC(C)(C)n1nnnc1C(c1cc2cc(C)cc(C)c2[nH]c1=O)N1CCN(Cc2ccc3c(c2)OCO3)CC1 (centres undefined),-29,1,0,21,54*,-2
N=c1c(S(=O)(=O)c2ccc(Cl)cc2)cc2c(=O)n3ccccc3nc2n1Cc1ccco1,.,2,.,86,137*,20
CC(C)Nc1nc(Cl)nc(N(C#N)CN2C(=O)c3ccccc3C2=O)n1,-4,0,0,153,204*,-2
Cc1oc(=O)c(NC(=O)c2cccc(Cl)c2)cc1C(=O)c1ccccc1,-15,-3,0,74,123*,4
O=C(Nc1ccc(N2CCOCC2)c(Cl)c1)c1cc2ccccc2o1,-9,-4,0,31,55*,2
CC(Sc1nnc(Cc2cccs2)n1C)C(=O)Nc1ccc(C(N)=O)cc1 (centres undefined),.,.,.,.,.,-5
Cc1cc(C(F)(F)F)nc(NCc2cccnc2)n1,79*,0,0,6,8,0
COc1ccc(OC)c(NC(=O)CSc2nnc3ccc(-c4ccncc4)nn23)c1,-1,-2,0,-9,-27,3
COCC(Cc1ccccc1)NC(=O)Cn1cc(C)c(=O)[nH]c1=O (centres undefined),.,.,.,.,.,-8
Cc1cc(NC(=O)CCN2C(=O)/C(=C/c3ccccc3Cl)SC2=S)no1,-3,2,0,11,54*,-10
CCOc1ccc(CCNC(=O)c2ccc(S(=O)(=O)N3CCCC3)cc2)cc1OCC,.,.,.,6,-7,0
COc1ccc(/C=N/NC(=O)CNS(=O)(=O)c2ccccc2)cc1,.,.,.,.,.,-4
Cc1cccc(C)c1N1CCN(S(=O)(=O)c2ccc(F)cc2)CC1,11,0,0,14,55*,3
O=Nc1c(-c2ccccc2)[nH]n(-c2ccccc2)c1=O,.,8,.,65,98*,7
SMILES,TbHK1 inh,HSP90 inh,Hsp70 activator,HSF1 inhib,HSF1 activator,HKDC1 inhibitor
CN1CCN(CCc2nc3cc(NC(=O)COc4ccccc4)ccc3n2C)CC1,5,2,0,26,28,-6
CN(C)c1ccc(C(C[N+](=O)[O-])c2c(N)n(C)c(=O)n(C)c2=O)c(F)c1C#N (centres undefined),.,-5,.,53,66*,1
O=C1c2ccccc2C(=O)N1C1C(=O)N2CCSC12C(=O)OCc1ccccc1 (centres undefined),.,.,.,.,.,1
C=CC[C@H](CC(=O)N(CCO)Cc1ccccc1)C(=O)N[C@H](COC(=O)[C@@H](CC=C)Cc1ccc(F)cc1)Cc1ccccc1,.,.,.,.,.,8
COc1ccccc1N1CCN(CCCNC(=O)C2CCCN(c3ncnc4c3nc3n4CCCCC3)C2)CC1 (centres undefined),.,-6,.,-6,-1,-8
CCOC(=O)c1ccc(-c2ccc3c(c2)CCC3)nc1C,.,1,.,11,36,4
COc1ccc(/C=N\NC(=O)C2CCCC2)cc1Br,.,-1,.,2,2,-6
COc1ccc(/C=N/Nc2cc(C)nc3ccc(Br)cc23)cc1,.,-2,.,7,59*,1
CCN(CC(=O)Nc1c(F)cccc1F)C(=O)Cc1n[nH]c(=O)c2ccccc12,.,.,.,-72*,-78,-1
COc1cc(CNc2ccc(N3CCCCC3)cc2)ccc1OCC(=O)NC(C)(C)C,.,-2,.,-7,-10,1
Cc1ccc(C(=O)Nc2ncc(Cc3ccc(F)cc3)s2)o1,-13,4,0,29,68*,2
O=C(N/N=C/c1ccncc1)c1sc2ccccc2c1Cl,.,-1,.,12,31,12
CCC1CSC(Nc2ccc(C(=O)/C=C/c3cccc(C)c3)cc2)=N1 (centres undefined),-5,0,0,53,75*,23
Cc1ccc2c(c1)N(Cc1ccc([N+](=O)[O-])cc1)C=NS2(=O)=O,.,-4,.,-65*,-71,-1
Cc1ccc(CN(C)C(=O)c2cc(COc3ccc(F)cc3Cl)on2)o1,3,-1,0,10,54*,-6
COc1cccc(N2CCN(C(=O)c3ccc4nc(N5CCCCC5)sc4c3)CC2)c1,-19,59*,0,-23,-29,-3
COc1ccc(S(=O)(=O)Nc2ccccc2C(=O)NCc2cccnc2)cc1OC,.,6,.,-1,7,-4
CC1(C)CC(=O)C2=C(C1)Nc1cc3c(cc1C2c1ccc2c(c1)OCO2)OCO3 (centres undefined),-16,-3,0,29,62*,12
O=Nc1c2cc(-c3ccccc3)[nH]nc-2c2ccccc12,-11,11,0,-30,-52,-9
CC1CCCCN1C(=O)COc1ccccc1F (centres undefined),6,2,0,19,56*,9
O=C(CCl)N=c1sccn1Cc1ccc(Cl)cc1Cl,-3,0,0,-98*,-98,8
COc1ccccc1NC(=O)c1cc(N)cc(C(=O)Nc2ccccc2OC)c1,.,.,.,-5,-1,-2
c1cncc(CNCc2ccco2)c1,.,3,.,-7,-5,5
C=C1CCC[C@]2(C)C[C@H]3OC(=O)C(CN4CC(C)OC(C)C4)[C@H]3C[C@@H]12 (some centres undefined),.,-2,.,12,25,3
